Laboratory results reported in ChEMBL document CHEMBL1155292, “Synthesis, analgesic and anti-inflammatory activities evaluation of some bi-, tri- and tetracyclic condensed pyrimidines” (Eur J Med Chem, 2009).

Key:
Rattus norvegicus [1] = test: Antiinflammatory activity in albino rat assessed as inhibition of carrageenan-induced paw edema at 0.029 mmol/kg, po after 2 hrs relative to control; type: functional
In short: (§1)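 Adult albino rats of either sex, 120–150 g, six per group. Compounds at 0.029 mmol/kg suspended in saline with a few drops of Tween 80 and given by oral stomach tube. After 1 h, 0.1 ml of freshly prepared 1% carrageenan in saline injected subplantar into the right hind paw. Paw thickness measured at 1–4 h; % edema inhibition versus control; mean ± SEM; ANOVA.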

Rattus norvegicus [2] = test: Gastrointestinal toxicity in albino rat assessed as ulcerogenic index at 0.029 mmol/kg, po after 5 hrs; type: organism-based; conditions: in vivo
In short: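 Adult albino rats of either sex (120–150 g), 6 per group, got the test compounds orally by stomach tube as a suspension in saline with a few drops of tween 80. They were the same rats used in the carrageenan paw-edema test. Stomachs were then opened along the great curvature and examined for lesions or bleeding. Ulceration was recorded as the number of rats with ulcers out of 6.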

Rattus norvegicus [3] = test: Antiinflammatory activity in albino rat assessed as inhibition of carrageenan-induced paw edema at 0.029 mmol/kg, po after 4 hrs relative to control; type: functional; in short: as §1
Rattus norvegicus [4] = test: Antiinflammatory activity in albino rat assessed as inhibition of carrageenan-induced paw edema at 0.029 mmol/kg, po after 4 hrs relative to indomethacin; type: functional
In short: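 Rat carrageenan paw edema: oral 0.029 mmol/kg in saline/Tween 80, 1 h before subplantar 0.1 ml 1% carrageenan into the right hind paw; six rats per group. Potency is % inhibition of the test compound divided by % inhibition of indomethacin at 4 h.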

Rattus norvegicus [5] = test: Antiinflammatory activity in albino rat assessed as inhibition of carrageenan-induced paw edema at 0.029 mmol/kg, po after 3 hrs relative to control; type: functional; in short: as §1
Rattus norvegicus [6] = test: Antiinflammatory activity in albino rat assessed as inhibition of carrageenan-induced paw edema at 0.029 mmol/kg, po after 1 hr relative to control; type: functional; in short: as §1
Mus musculus [7] = test: Analgesic activity in albino mouse assessed as decrease in acetic acid-induced writhing at 11.55 mg/kg, po administered 1 hr prior to acetic acid challenge relative to control; type: functional
In short: (§2)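 Albino mice of either sex, 18–22 g, six per group. Test agents suspended in saline with a few drops of Tween 80 and given by oral stomach tube; controls handled identically without drug. After 1 h, 0.3 ml of 1% acetic acid ip. Writhing contractions counted for 30 min, starting 5 min after injection. % protection versus control mean; mean ± SEM; one-way ANOVA with post hoc test.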

Mus musculus [8] = test: Analgesic activity in albino mouse assessed as decrease in acetic acid-induced writhing at 12.87 mg/kg, po administered 1 hr prior to acetic acid challenge relative to control; type: functional; in short: as §2
Mus musculus [9] = test: Analgesic activity in albino mouse assessed as decrease in acetic acid-induced writhing at 11.32 mg/kg, po administered 1 hr prior to acetic acid challenge relative to control; type: functional; in short: as §2
Mus musculus [10] = test: Analgesic activity in po dosed albino mouse assessed as decrease in acetic acid-induced writhing administered 1 hr prior to acetic acid challenge; type: functional, organism-based; in short: as §2
Mus musculus [11] = test: Analgesic activity in albino mouse assessed as decrease in acetic acid-induced writhing at 8 mg/kg, po administered 1 hr prior to acetic acid challenge; type: functional; in short: as §2
Mus musculus [12] = test: Analgesic activity in albino mouse assessed as decrease in acetic acid-induced writhing at 11.96 mg/kg, po administered 1 hr prior to acetic acid challenge relative to control; type: functional; in short: as §2
Mus musculus [13] = test: Analgesic activity in albino mouse assessed as decrease in acetic acid-induced writhing at 1 mg/kg, po administered 1 hr prior to acetic acid challenge; type: functional; in short: as §2
Mus musculus [14] = test: Analgesic activity in albino mouse assessed as decrease in acetic acid-induced writhing at 0.8 mg/kg, po administered 1 hr prior to acetic acid challenge; type: functional; in short: as §2
Mus musculus [15] = test: Analgesic activity in albino mouse assessed as decrease in acetic acid-induced writhing at 2 mg/kg, po administered 1 hr prior to acetic acid challenge; type: functional; in short: as §2
Mus musculus [16] = test: Analgesic activity in albino mouse assessed as decrease in acetic acid-induced writhing at 0.4 mg/kg, po administered 1 hr prior to acetic acid challenge; type: functional; in short: as §2
Mus musculus [17] = test: Analgesic activity in albino mouse assessed as decrease in acetic acid-induced writhing at 4 mg/kg, po administered 1 hr prior to acetic acid challenge; type: functional; in short: as §2
Mus musculus [18] = test: Analgesic activity in albino mouse assessed as decrease in acetic acid-induced writhing at 13.81 mg/kg, po administered 1 hr prior to acetic acid challenge relative to control; type: functional; in short: as §2
Rattus norvegicus [19] = test: Antiinflammatory activity in po dosed albino rat assessed as inhibition of carrageenan-induced paw edema; type: functional, organism-based
In short: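 Adult albino rats of either sex, 120–150 g, groups of 6. Compound suspended in saline with a few drops of tween 80, given by oral stomach tube 1 h before subplantar injection of freshly prepared 1% carrageenan (0.1 ml) in saline into right hind paw. Paw thickness read at 1–4 h; % edema inhibition versus carrageenan control; mean ± SEM, one-way ANOVA with post hoc test.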

Rattus norvegicus [20] = test: Antiinflammatory activity in albino rat assessed as inhibition of carrageenan-induced paw edema at 25 mg/kg, po; type: functional
In short: (§3)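 Rat carrageenan paw edema with oral dosing at 10, 15, 20 and 25 mg/kg, suspended in saline with Tween 80, 1 h before subplantar 0.1 ml 1% carrageenan into the right hind paw. % edema inhibition versus control at each dose; IC50 (mg/kg) derived from these four doses.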

Rattus norvegicus [21] = test: Antiinflammatory activity in albino rat assessed as inhibition of carrageenan-induced paw edema at 15 mg/kg, po; type: functional; in short: as §3
Rattus norvegicus [22] = test: Antiinflammatory activity in albino rat assessed as inhibition of carrageenan-induced paw edema at 10 mg/kg, po; type: functional; in short: as §3
Mus musculus [23] = test: Analgesic activity in albino mouse assessed as decrease in acetic acid-induced writhing at 11.52 mg/kg, po administered 1 hr prior to acetic acid challenge relative to control; type: functional; in short: as §2
Rattus norvegicus [24] = test: Antiinflammatory activity in albino rat assessed as inhibition of carrageenan-induced paw edema at 20 mg/kg, po; type: functional; in short: as §3
Mus musculus [25] = test: Analgesic activity in albino mouse assessed as decrease in acetic acid-induced writhing at 13.84 mg/kg, po administered 1 hr prior to acetic acid challenge relative to control; type: functional; in short: as §2
Mus musculus [26] = test: Analgesic activity in albino mouse assessed as decrease in acetic acid-induced writhing at 12.04 mg/kg, po administered 1 hr prior to acetic acid challenge relative to control; type: functional; in short: as §2

Compound	inhibition in vivo at 29 µmol/kg (Rattus norvegicus [1]) [%]	UI (Rattus norvegicus [2])	inhibition in vivo at 29 µmol/kg (Rattus norvegicus [3]) [%]	relative potency at 29 µmol/kg (Rattus norvegicus [4])	inhibition in vivo at 29 µmol/kg (Rattus norvegicus [5]) [%]	inhibition in vivo at 29 µmol/kg (Rattus norvegicus [6]) [%]	also measured
O=C1N(c2ccccc2)c2nc(-c3ccccc3)n3c(=O)[nH]nc3c2C2CCCN12 (centres undefined)	12.4	Non-toxic	15.5	0.56	17.3	10.1	inhibition in vivo at 11.55 mg/kg (Mus musculus [7]): 75.9%
CCOC(=O)NNc1nc(-c2ccccc2)nc2c1C1CCCN1C(=O)N2c1ccccc1 (centres undefined)	17.4		16.1	0.59	18	19.1	inhibition in vivo at 12.87 mg/kg (Mus musculus [8]): 91.8%
COc1ccc(C2NC(=O)C3=C(N2)N(c2ccccc2)C(=O)N2CCCC32)cc1 (centres undefined)	6.64		18.6	0.68	13.7	6.72	inhibition in vivo at 11.32 mg/kg (Mus musculus [9]): 84.4%
O=C1CN2C(=NN1)C1=C(N=C2c2ccccc2)N(c2ccccc2)C(=O)N2CCCC12 (centres undefined)	7.44	Non-toxic	21.1	0.77	15.8	2.23	IC50 (Mus musculus [10]): 0.446 mg/kg; inhibition in vivo at 8 mg/kg (Mus musculus [11]): 88.8%; inhibition in vivo at 11.96 mg/kg (Mus musculus [12]): 91.8%; inhibition in vivo at 1 mg/kg (Mus musculus [13]): 76.6%; inhibition in vivo at 0.8 mg/kg (Mus musculus [14]): 63.3%; inhibition in vivo at 2 mg/kg (Mus musculus [15]): 82.4%; inhibition in vivo at 0.4 mg/kg (Mus musculus [16]): 43.1%; inhibition in vivo at 4 mg/kg (Mus musculus [17]): 86.1%
O=C(NNc1nc(-c2ccccc2)nc2c1C1CCCN1C(=O)N2c1ccccc1)c1ccccc1 (centres undefined)	28.9		25.5	0.93	27.4	35.9	inhibition in vivo at 13.81 mg/kg (Mus musculus [18]): 71.8%
O=C1CN=C2C3=C(N=C(c4ccccc4)N12)N(c1ccccc1)C(=O)N1CCCC31 (centres undefined)	22.3	Non-toxic	29.2	1.06	27.4	14.6	IC50 (Rattus norvegicus [19]): 17.62 mg/kg; inhibition in vivo at 25 mg/kg (Rattus norvegicus [20]): 68.4%; inhibition in vivo at 15 mg/kg (Rattus norvegicus [21]): 40%; inhibition in vivo at 10 mg/kg (Rattus norvegicus [22]): 17%; inhibition in vivo at 11.52 mg/kg (Mus musculus [23]): 78.5%; inhibition in vivo at 20 mg/kg (Rattus norvegicus [24]): 61.3%
O=C(NNc1nc(-c2ccccc2)nc2c1C1CCCN1C(=O)N2c1ccccc1)c1cccnc1 (centres undefined)	11.6		5.59	0.2	8.63	32.6	inhibition in vivo at 13.84 mg/kg (Mus musculus [25]): 77.9%
O=C1N(c2ccccc2)c2nc(-c3ccccc3)nc(N3CCCC3)c2C2CCCN12 (centres undefined)	26.5	Non-toxic	15.5	0.56	25.2	7.82	inhibition in vivo at 12.04 mg/kg (Mus musculus [26]): 95%
